These results are taken from ChEMBL document CHEMBL4014339, “Discovery of 1,4-Benzodiazepine-2,5-dione (BZD) Derivatives as Dual Nucleotide Binding Oligomerization Domain Containing 1/2 (NOD1/NOD2) Antagonists Sensitizing Paclitaxel (PTX) To Suppress Lewis Lung Carcinoma (LLC) Growth in Vivo” (J Med Chem, 2017).

Format in all cases: cell-based
Test [1] concerns the target T1, Nucleotide-binding oligomerization domain-containing protein 2 (Homo sapiens, UniProt Q9HC29). Kind of test: Antagonist activity at human NOD2 expressed in HEK-Blue cells assessed as inhibition of MDP-stimulated cell activation at 5 uM preincubated for 3 hrs followed by MDP addition measured after 20 hrs by SEAP reporter gene assay. On the technique in general: A reporter such as luciferase makes a cellular process visible.

For test [2], the target named is T2, Nucleotide-binding oligomerization domain-containing protein 1 (Homo sapiens) (UniProt Q9Y239).
T2 sequence (whole entry): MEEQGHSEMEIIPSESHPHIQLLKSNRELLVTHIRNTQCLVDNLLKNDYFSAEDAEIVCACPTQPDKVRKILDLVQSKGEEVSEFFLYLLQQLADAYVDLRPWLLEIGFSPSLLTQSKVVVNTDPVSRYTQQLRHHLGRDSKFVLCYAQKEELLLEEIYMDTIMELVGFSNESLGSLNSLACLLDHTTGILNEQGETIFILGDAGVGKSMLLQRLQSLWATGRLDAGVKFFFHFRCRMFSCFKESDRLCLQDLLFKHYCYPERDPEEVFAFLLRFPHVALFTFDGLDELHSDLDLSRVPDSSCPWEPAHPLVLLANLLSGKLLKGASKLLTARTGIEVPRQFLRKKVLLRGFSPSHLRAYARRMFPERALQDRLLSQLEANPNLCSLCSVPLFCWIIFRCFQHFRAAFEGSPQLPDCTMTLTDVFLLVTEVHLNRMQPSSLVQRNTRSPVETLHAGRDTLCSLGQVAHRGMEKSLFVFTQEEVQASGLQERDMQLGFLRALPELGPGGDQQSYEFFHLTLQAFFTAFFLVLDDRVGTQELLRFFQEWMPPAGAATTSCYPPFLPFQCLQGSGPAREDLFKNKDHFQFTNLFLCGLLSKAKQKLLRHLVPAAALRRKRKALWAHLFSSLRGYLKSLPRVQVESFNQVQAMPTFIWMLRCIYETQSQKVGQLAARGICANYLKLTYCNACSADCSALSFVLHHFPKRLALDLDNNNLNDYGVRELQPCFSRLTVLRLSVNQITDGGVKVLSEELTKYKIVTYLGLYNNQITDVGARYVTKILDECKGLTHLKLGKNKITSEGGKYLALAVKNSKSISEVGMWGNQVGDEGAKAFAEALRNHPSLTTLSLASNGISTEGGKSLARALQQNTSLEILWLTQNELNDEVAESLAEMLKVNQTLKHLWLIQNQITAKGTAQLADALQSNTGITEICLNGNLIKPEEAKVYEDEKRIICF
Put plainly: Antagonist activity at human NOD1 expressed in HEK-blue cells assessed as inhibition of C12-iE-DAP-stimulated cell activation at 5 uM preincubated for 3 hrs followed by C12-iE-DAP addition measured after 20 hrs by SEAP reporter gene assay.

Test [3] concerns the target T2, Nucleotide-binding oligomerization domain-containing protein 1 (Homo sapiens). Kind of test: Antagonist activity at human NOD1 expressed in HEK-Blue cells assessed as inhibition of C12-iE-DAP-stimulated cell activation at 10 uM preincubated for 3 hrs followed by C12-iE-DAP addition measured after 20 hrs by SEAP reporter gene assay. In a few lines:
(§1)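 HEK-Blue hNOD1 or hNOD2 cells preincubated with compound 3 h, then stimulated 20 h with C12-iE-DAP 50 ng/mL (NOD1) or MDP 100 ng/mL (NOD2); SEAP in supernatant quantified. Primary screen at 10 μM, hits repeated in triplicate; IC50 from dose-response, mean ± SD (n = 3), only for compounds reaching ≥50% inhibition at the screening concentration.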

For test [4], the target named is T1, Nucleotide-binding oligomerization domain-containing protein 2. Kind of test: Antagonist activity at human NOD2 expressed in HEK-Blue cells assessed as inhibition of MDP-stimulated cell activation at 10 uM preincubated for 3 hrs followed by MDP addition measured after 20 hrs by SEAP reporter gene assay. In a few lines:
as §1

Structures are written as SMILES.

T1 sequence (Q9HC29 whole entry, the tested form may be a part): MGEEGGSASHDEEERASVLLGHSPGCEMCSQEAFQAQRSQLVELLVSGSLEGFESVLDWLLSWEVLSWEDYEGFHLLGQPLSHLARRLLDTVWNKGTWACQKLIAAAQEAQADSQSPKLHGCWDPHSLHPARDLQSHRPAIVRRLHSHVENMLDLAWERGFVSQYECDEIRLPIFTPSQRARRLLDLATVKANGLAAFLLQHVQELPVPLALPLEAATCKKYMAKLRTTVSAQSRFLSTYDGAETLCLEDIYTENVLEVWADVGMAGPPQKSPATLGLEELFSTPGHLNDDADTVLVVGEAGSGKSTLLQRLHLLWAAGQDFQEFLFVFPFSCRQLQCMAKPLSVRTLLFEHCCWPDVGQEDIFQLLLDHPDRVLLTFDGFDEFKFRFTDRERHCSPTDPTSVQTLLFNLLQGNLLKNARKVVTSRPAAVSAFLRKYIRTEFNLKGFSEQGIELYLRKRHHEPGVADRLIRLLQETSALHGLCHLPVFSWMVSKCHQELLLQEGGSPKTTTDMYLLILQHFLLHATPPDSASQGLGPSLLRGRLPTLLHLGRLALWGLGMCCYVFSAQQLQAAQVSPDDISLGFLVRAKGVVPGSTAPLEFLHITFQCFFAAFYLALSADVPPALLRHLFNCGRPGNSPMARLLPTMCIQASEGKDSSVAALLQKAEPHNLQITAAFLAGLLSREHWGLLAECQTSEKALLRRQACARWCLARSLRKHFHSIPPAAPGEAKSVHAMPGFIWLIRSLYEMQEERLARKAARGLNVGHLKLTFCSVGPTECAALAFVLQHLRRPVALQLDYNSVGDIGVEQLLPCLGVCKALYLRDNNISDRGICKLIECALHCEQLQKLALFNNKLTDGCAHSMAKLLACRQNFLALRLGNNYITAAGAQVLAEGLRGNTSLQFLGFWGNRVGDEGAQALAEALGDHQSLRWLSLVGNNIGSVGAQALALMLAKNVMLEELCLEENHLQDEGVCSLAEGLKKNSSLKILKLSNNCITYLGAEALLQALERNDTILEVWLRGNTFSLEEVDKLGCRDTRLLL

Consider `COC(=O)CC[C@H]1NC(=O)c2cc(Oc3cccc(N(C)C)c3)c(NC(=O)COCc3ccsc3)cc2NC1=O`, for which the inhibition (as a rule, the relative decrease from the control value, in per cent) in test [1] came to 38.6%; in test [2], 48.1%.

Regarding `CN(C)c1cccc(Oc2cc3c(cc2NC(=O)COCc2ccc(C(F)(F)F)cc2)NC(=O)CNC3=O)c1`, the inhibition in test [1] came to 31.6%; in test [2], 38%.

As for `COC(=O)CC[C@H]1NC(=O)c2cc(Oc3cccc(N(C)C)c3Cl)c(NC(=O)COCc3ccccc3)cc2NC1=O`, the inhibition came to 44.6% in test [1], 44.2% in test [3], 46% in test [4] and 55.8% in test [2].

`CCCCCCCCCCCCCCCCNC(=O)CC[C@H]1NC(=O)c2cc(Oc3cccc(N(C)C)c3)c(NC(=O)COCc3ccccc3)cc2NC1=O`: the inhibition is -4.77% in test [1], 27.5% in test [3], -7.1% in test [4] and 10.6% in test [2].

Take `CN(C)c1cccc(Oc2cc3c(cc2NC(=O)COCc2ccccc2)NC(=O)[C@@H](CCC(=O)N2CCNCC2)NC3=O)c1`: the figures for the inhibition in test [1] and in test [2] were 42.2% and 33.4%, respectively.

With `COC(=O)CC[C@H]1NC(=O)c2cc(Oc3cccc(N(C)C)c3)c(NC(=O)COCc3ccccc3Cl)cc2NC1=O`, the inhibition is 20.9% in test [1], 23.8% in test [4] and -5.97% in test [2].

As for `CCCNC(=O)CC[C@@H]1NC(=O)c2cc(Oc3cccc(N(C)C)c3)c(NC(=O)COCc3ccccc3)cc2NC1=O`, the inhibition in test [1] turned out to be 34.5%; in test [2], 46.1%.

As to `COC(=O)CC[C@H]1NC(=O)c2cc(Oc3cccc(N(C)C)c3Cl)c(NC(=O)COCc3ccc(Cl)cc3)cc2NC1=O`, the inhibition came to 15.7% in test [1], 0.08% in test [3], 15.7% in test [4] and 21.9% in test [2].

As to `CCCCCCCNC(=O)CC[C@H]1NC(=O)c2cc(Cl)ccc2NC1=O`, the inhibition was -7.88% in test [3] and 1.25% in test [4].

`COC(=O)CC[C@H]1NC(=O)c2cc(Oc3ccccc3)c(NC(=O)COCc3ccc(C(F)(F)F)cc3)cc2NC1=O`: the inhibition in test [1] came to 29.8%; in test [2], 42.4%.

For `C=CCOCC(=O)Nc1cc2c(cc1Oc1cccc(N(C)C)c1)C(=O)N[C@H](CCC(=O)OC)C(=O)N2`, the results for the inhibition in test [1] and in test [2] were 38.5% and 43.3%, respectively.

Turning to `COC(=O)CC[C@H]1NC(=O)c2cc(Oc3cccc(N(C)C)c3)c(NC(=O)COCc3ccc(Cl)c(Cl)c3)cc2NC1=O`, the inhibition was 45.5% in test [1] and 36% in test [2].

As for `COC(=O)CC[C@H]1NC(=O)c2cc(N3CCOCC3)c(NC(=O)C3CC3)cc2NC1=O`, the inhibition is 6.82% in test [3] and 27% in test [4].

With `COC(=O)CC[C@H]1NC(=O)c2cc(Oc3cc(N(C)C)c(Cl)c(Cl)c3Cl)c(NC(=O)COCc3ccccc3)cc2NC1=O`, the inhibition in test [1] was 11.1%; in test [3], 11.1%; in test [4], 17.4%; in test [2] it was 16.2%.

As to `COC(=O)CC[C@H]1NC(=O)c2cc(N3CCOCC3)c(NC(=O)Cc3ccccc3)cc2NC1=O`, the values for the inhibition in test [3] and in test [4] were 13% and 50.9%, respectively.

Consider `CCCCCCCCCCCCNC(=O)CC[C@H]1NC(=O)c2cc(Oc3cccc(N(C)C)c3)c(NC(=O)COCc3ccccc3)cc2NC1=O`, for which the inhibition in test [1] came out at 29.1%; in test [3], 48.2%; in test [4], 23.1%; in test [2], 37.1%.

For the compound `CCCNC(=O)CC[C@H]1NC(=O)c2cc(Oc3cccc(N(C)C)c3)c(NC(=O)COCc3ccc(Br)cc3)cc2NC1=O`, the inhibition in test [1] was found to be 40.3%; in test [3], 50.5%; in test [4] it was 31%; in test [2], 50.2%.

For `CCCNC(=O)CC[C@H]1NC(=O)c2cc(Oc3cccc(N(C)C)c3)c(NC(=O)COCc3ccc(Cl)cc3)cc2NC1=O`, the inhibition in test [1] was 37.6%; in test [3], 47.6%; in test [4] it was 44.6%; in test [2], 52.9%.

Take `COC(=O)CC[C@H]1NC(=O)c2cc(Oc3cccc(N(C)C)c3)c(NC(=O)CCCc3ccccc3)cc2NC1=O`: the inhibition was determined as 18% in test [1] and 22.2% in test [2].

As to `CCCCN(CCCC)c1cc2c(cc1NC(C)=O)NC(=O)[C@@H](CCC(=O)OC)NC2=O`, the inhibition is -6.29% in test [3] and -7.93% in test [4].

As for `CCCCCCCCCCCCCCCCCCNC(=O)CC[C@H]1NC(=O)c2cc(Oc3cccc(N(C)C)c3)c(NC(=O)COCc3ccccc3)cc2NC1=O`, the inhibition was found to be 18.5% in test [3] and 12.7% in test [2].

Take `COC(=O)CC[C@H]1NC(=O)c2cc(OC)c(NC(=O)c3ccc4ccccc4c3)cc2NC1=O`: the inhibition amounted to 66.4% in test [3] and 76.6% in test [4].

Turning to `COC(=O)CC[C@H]1NC(=O)c2cc(Cl)ccc2NC1=O`, the inhibition in test [3] was 38%; in test [4], 28.9%.

For the compound `COC(=O)CC[C@H]1NC(=O)c2cc(Oc3cccc(N(C)C)c3)c(NC(=O)COCc3ccc(Cl)cc3Cl)cc2NC1=O`, the inhibition in test [1] was found to be 30.9%; in test [2], 59.5%.

Turning to `COC(=O)CC[C@H]1NC(=O)c2cc(Oc3cccc(N(C)C)c3)c(NC(=O)COCc3ccoc3)cc2NC1=O`, the results for the inhibition in test [1] and in test [2] were 24.8% and 34.9%, respectively.

As to `COC(=O)CC[C@H]1NC(=O)c2cc(Oc3ccccc3)c(NC(=O)Nc3ccc(F)cc3)cc2NC1=O`, the values for the inhibition in test [3] and in test [4] were -9.85% and 0.22%, respectively.

Consider `CN1CCN(C(=O)CC[C@H]2NC(=O)c3cc(Oc4cccc(N(C)C)c4)c(NC(=O)COCc4ccccc4)cc3NC2=O)CC1`, for which the inhibition is 38.8% in test [1] and 21.7% in test [2].

Consider `NC(=O)CC[C@H]1NC(=O)c2cc(Oc3cccc4ccccc34)c(NC(=O)/C=C\c3ccc(F)cc3Cl)cc2NC1=O`, for which the inhibition in test [3] was determined as 70.6%; in test [4] it was 54.8%.

Consider `COC(=O)CC[C@H]1NC(=O)c2cc(Oc3cc(N(C)C)ccc3Cl)c(NC(=O)COCc3ccccc3)cc2NC1=O`, for which the inhibition in test [1] was 11%; in test [3], 29.3%; in test [4] it was 7.26%; in test [2] it was 24.8%.

Regarding `CCCCCCCCCN1C(=O)[C@@H](CCC(N)=O)N(C)C(=O)c2ccc(Cl)cc21`, the inhibition in test [3] was 22%; in test [4] it was 29.5%.

Take `COC(=O)CC[C@H]1NC(=O)c2cc(Oc3cc(N(C)C)cc(Cl)c3Cl)c(NC(=O)COCc3ccccc3)cc2NC1=O`: the inhibition in test [1] was 9.23%; in test [3], 1.4%; in test [4], 6.85%; in test [2], -5.19%.

For `COC(=O)CC[C@H]1NC(=O)c2cc(Oc3ccc(C)c(C)c3)c(NC(=O)C3CC3)cc2NC1=O`, the results for the inhibition in test [3] and in test [4] were -9.9% and -4.24%, respectively.

For `CCCCCCCCCN1C(=O)[C@@H](CCC(=O)N[C@@H](C)C(N)=O)N(C)C(=O)c2ccc(Cl)cc21`, the values for the inhibition in test [3] and in test [4] were 17% and 27.7%, respectively.

Regarding `CCCCCCCCCN1C(=O)[C@@H](CCC(=O)OC)N(C)C(=O)c2ccc(Cl)cc21`, the results for the inhibition in test [3] and in test [4] were 31.3% and 34.1%, respectively.

Turning to `COC(=O)CC[C@H]1NC(=O)c2cc(Oc3cccc(N(C)C)c3)c(NC(=O)COCc3ccc(F)cc3Cl)cc2NC1=O`, the inhibition in test [1] was 12.8%; in test [3], 38.6%; in test [4] it was 13.5%; in test [2], 20.1%.

With `COC(=O)CC[C@@H]1NC(=O)c2cc(Oc3cccc(N(C)C)c3)c(NC(=O)COCc3ccc(F)cc3Cl)cc2NC1=O`, the results for the inhibition in test [1] and in test [2] were 10.3% and 29.3%, respectively.
